In the library only some 3.1% were active in any assay of this set; here they are far more common.
GPR7 antag – GPR7 receptor antagonists, primary screen, cell-based, fluorescence, single concentration. Neuropeptides B/W receptor type 1 (Homo sapiens), P48145. GPR7-expressing cells, fluorescence antagonist assay. inhibition, % at 4.4 µM. hit rate 1.1% among 290,000. AID 1861, 2009; in the data active means inhibition above about 16%, passing the limit was not always enough;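 further: cells stimulated with the agonist NPW; 0% = agonist with vehicle and 100% = vehicle without agonist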
Target sequence (P48145 whole entry, looked up): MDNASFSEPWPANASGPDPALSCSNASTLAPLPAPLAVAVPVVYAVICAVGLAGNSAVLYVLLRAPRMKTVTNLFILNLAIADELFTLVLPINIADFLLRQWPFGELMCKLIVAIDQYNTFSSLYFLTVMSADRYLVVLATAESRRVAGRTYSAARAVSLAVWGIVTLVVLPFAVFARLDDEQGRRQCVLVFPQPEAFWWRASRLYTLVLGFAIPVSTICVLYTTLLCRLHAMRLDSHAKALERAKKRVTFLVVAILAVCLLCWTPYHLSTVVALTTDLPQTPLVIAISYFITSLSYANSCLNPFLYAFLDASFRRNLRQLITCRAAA
CHO parental Ca – ATP-evoked calcium signal inhibitors, parental CHO, primary screen, counter-screen for OX1R antagonist project, cell-based, fluorescence, Fluo-8 calcium dye | AID 463079, 2010 | inhibition, % at 5.6 µM | hit rate 0.63% among 330,000 | parental CHO-K1, ATP-induced calcium, Fluo-8 fluorescence;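 active means inhibition above that plate's mean sample inhibition plus 3 SD, cut at about 26% in these data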;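 further: 0% = ATP-challenged DMSO wells and 100% = DMSO wells without ATP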
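Assay system: untransfected parental CHO cell line. Also added: ATP agonist challenge. Dosing: one dose, 5.6 µM nominal. Measured by: Fluo-8 fluorescence. Read-out: % inhibition. Benchmarks: ATP wells versus no-ATP DMSO wells. Repeats: no replicates.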
OX1R antag-1 – OX1R (HCRTR1) antagonists, primary screen, fluorescence, CHO/OX1R cells, Fluo-8 calcium, orexin A. hit rate 0.43% among 330,000. inhibition, % at 5 µM. Fluo-8 calcium fluorescence. Orexin/Hypocretin receptor type 1 (Homo sapiens), O43613;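 active means inhibition above its plate's threshold, mean inhibition of all tested compounds on the plate plus 3 SD, cut at about 37% in these data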;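 further: 0% = orexin A challenge wells and 100% = SB-334867-A antagonist wells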
OX1R antag-2 – antagonists of human orexin 1 receptor (OX1R). Orexin/Hypocretin receptor type 1 (Homo sapiens), O43613. inhibition, % at 6.6 µM. hit rate 1.8% among 330,000. OX1R-expressing cells, FRET antagonist read-out; in the data active means inhibition mostly above about 38%, no sharp cut-off; inactive means mostly below about 40%;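 further: 0% = agonist challenge alone and 100% = reference antagonist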
GalR3 antag – GalR3 antagonists in HEK293 cells, primary screen, cell-based, fluorescence readout | HEK293 GalR3-CNG cAMP membrane potential fluorescence; galR3 body fused to GalR1 C-terminus | inhibition, % at 3 µM | hit rate 0.44% among 360,000;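 active means inhibition above the screen-wide average plus 3 SD, cut at about 13% in these data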;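 further: forskolin and galanin both at EC90 stimulate the cells; cAMP rise reported by CNG channel membrane potential dye signal; 0% = forskolin plus galanin with DMSO and 100% = forskolin alone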
* hit, by the source's call; · = no result shown.

SMILES	GPR7 antag	CHO parental Ca	OX1R antag-1	OX1R antag-2	GalR3 antag
Cc1ccc2nc(SCC(=O)Nc3cccc([N+](=O)[O-])c3)[nH]c2c1	-2	12	53*	14	-6
CN(C)n1cccc1/C=C(\C#N)S(=O)(=O)c1ccc(Cl)cc1	-22	65*	63*	25	-8
COc1ccc(C(=O)Nc2ccc(Cl)c(S(=O)(=O)N3CCOCC3)c2)cc1	·	15	43*	24	-5
CCNC(=O)C1(C)CCN(C(=O)c2ccccc2OC(F)(F)F)C1 (stereo not drawn)	·	·	·	·	-6
CC(=O)Nc1ccc(S(=O)(=O)N2CCN(C(=O)CCC3CCCC3)CC2)cc1	20*	-4	-20	9	-2
CN(C)c1ccc(NC(=O)Nc2ccc3snnc3c2)cc1	-2	21	30	54	0
COc1ccc([N+](=O)[O-])cc1NC(=O)C(C)OC(=O)c1ccccn1 (stereo not drawn)	-1	-9	-22	35	-3
O=C(Cn1cnc2c(nnn2Cc2ccccc2F)c1=O)OCc1ccccc1	24	80*	69*	10	-7
CC(CCc1ccccc1)NC(=O)C(Cc1ccccc1)NS(=O)(=O)c1cccs1 (stereo not drawn)	6	-21	-18	38*	-1
C/C(=N\Nc1cccc([N+](=O)[O-])c1)c1cc(F)ccc1O	-9	-9	27	68*	-1
O=C(NCc1ccco1)c1ccc([N+](=O)[O-])o1	-7	18	-8	71*	2
CC(C)(C)n1nc(C2CC2)cc1NC(=O)Nc1ccccc1	·	·	·	·	-2
O=[N+]([O-])c1cccc(S(=O)(=O)NCCCN2CCOCC2)c1	3	-5	-4	31	10
CCC(CC)CN1CCC(CN2C(=S)NC[C@@H]2Cc2ccccc2)CC1	·	·	·	·	-8
CCNc1ccc(C(=O)OCC(=O)NCCN2C(=O)CSC2=O)cc1[N+](=O)[O-]	-10	-8	5	68*	-1
Cc1cc(S(=O)(=O)N2CCCOC2CNC(=O)C(=O)NCCc2ccco2)ccc1F (stereo not drawn)	-7	-18	11	61*	-3
COC(=O)C1=C(C)N(Cc2ccc(C(F)(F)F)cc2)C(=NCC2CC2)NC1c1ccccc1 (stereo not drawn)	·	·	·	·	-4
CCn1cc(C(=O)N2CCN(c3ccc([N+](=O)[O-])cc3)CC2)c(=O)c2ccc(C)nc21	-14	4	-34	45*	-2
COc1ccc(-c2nc3ccc(Cl)cn3c2Cc2ccc(C)cc2)cc1OC	·	·	·	·	-1
CC(=O)C1=C(C)N(Cc2ccc(Cl)cc2)C(=S)NC1c1cccc(Br)c1 (stereo not drawn)	·	·	·	·	2
CN(C)c1cccc2c1C(=O)c1ccccc1C2=O	-6	-13	-13	46*	-4
Oc1ccc(Br)cc1-c1cc(-c2ccc(Cl)cc2)n[nH]1	-7	50*	24	24	-5
Cc1cccc(NS(=O)(=O)c2ccc(C)c(C(=O)NC3CCN(Cc4ccccc4)CC3)c2)c1	·	·	·	·	-7
Cc1c(C#N)c(O)[nH]c(=O)c1N=Nc1ccc(Cl)c(C(=O)O)c1	-12	-3	-8	25	-4
COc1ccc(NC(=O)CSc2nc3c(c(=O)n2-c2ccccc2OC)SCC3)cc1	-3	-5	-19	3	·
Cc1csc(NC(CO)c2nc3ccccc3n2CCOCCO)n1 (stereo not drawn)	·	-13	-10	29	-2
CCOC(=O)c1cc2cc3ccccc3cc2[nH]1	6	6	-8	38*	-6
CCc1sc(N2C(=O)C3C4CCC(C4=C(C)C)C3C2=O)nc1-c1ccccc1 (stereo not drawn)	-12	-38	23	38*	-4

Screening results: PubChem, The Scripps Research Institute Molecular Screening Center
